# Assay results as given in ChEMBL document CHEMBL3779833, “Hydroxyurea derivatives of irofulven with improved antitumor efficacy” (Bioorg Med Chem Lett, 2016).
# Calls of active or inactive are those of the source. No cut-off for these calls is given here.
# What was measured:
# NCI-H23 = assay: Cytotoxicity against human NCI-H23 cells after 48 hrs by sulforhodamine B assay; type: functional, cell-based; conditions: NCI-H23, 48 h
# KM12 = assay: Cytotoxicity against human KM12 cells after 48 hrs by sulforhodamine B assay; type: functional, cell-based; conditions: KM12, 48 h
# NCI-H460 = assay: Cytotoxicity against human NCI-H460 cells after 48 hrs by sulforhodamine B assay; type: functional, cell-based; conditions: NCI-H460, 48 h, read-out: pIC50 (converted)
# A549 = assay: Cytotoxicity against human A549 cells after 48 hrs by sulforhodamine B assay; type: functional, cell-based; conditions: A549, 48 h, read-out: pIC50 (converted)
# NCI-H226 = assay: Cytotoxicity against human NCI-H226 cells after 48 hrs by sulforhodamine B assay; type: functional, cell-based; conditions: NCI-H226, 48 h
# [1] = Cytotoxicity against human CHRF-288-11 cells after 48 hrs by trypan blue exclusion assay; type: cell-based
# In short: (§1)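 Cells exposed to drug for 48 h; growth measured by trypan blue exclusion. IC50 is the concentration giving 50% growth inhibition; values reported in nM.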
# [2] = Cytotoxicity against human PC3 cells after 48 hrs by sulforhodamine B assay; type: functional, cell-based; conditions: PC-3, 48 h
# Malme-3M = assay: Cytotoxicity against human MALME-3M cells after 48 hrs by sulforhodamine B assay; type: functional, cell-based
# [3] = Cytotoxicity against human SW620 cells after 48 hrs by sulforhodamine B assay; type: functional, cell-based; conditions: SW-620, 48 h
# [4] = Cytotoxicity against human SF295 cells after 48 hrs by sulforhodamine B assay; type: functional, cell-based; conditions: SF-295, 48 h
# [5] = Cytotoxicity against human OVCAR8 cells after 48 hrs by sulforhodamine B assay; type: functional, cell-based; conditions: OVCAR-8, 48 h
# NCI-H522 = assay: Cytotoxicity against human NCI-H522 cells after 48 hrs by sulforhodamine B assay; type: functional, cell-based; conditions: NCI-H522, 48 h
# [6] = Cytotoxicity against human OVCAR3 cells after 48 hrs by sulforhodamine B assay; type: functional, cell-based; conditions: OVCAR-3, 48 h
# [7] = Selectivity index, ratio of IC50 for human CHRF-288-11 cells to IC50 for human MV522 cells; type: functional
# In short: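 Ratio of the IC50 in megakaryocytic CHRF 288-11 (non-target) cells to the IC50 in MV522 adenocarcinoma (target) cells.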
# [8] = Cytotoxicity against human Caki1 cells after 48 hrs by sulforhodamine B assay; type: functional, cell-based; conditions: CAKI-1, 48 h
# [9] = Cytotoxicity against human HCT15 cells after 48 hrs by sulforhodamine B assay; type: functional, cell-based; conditions: HCT-15, 48 h
# SK-MEL-28 = assay: Cytotoxicity against human SK-MEL-28 cells after 48 hrs by sulforhodamine B assay; type: functional, cell-based; conditions: SK-MEL-28, 48 h
# [10] = Cytotoxicity against human SF539 cells after 48 hrs by sulforhodamine B assay; type: functional, cell-based; conditions: SF-539, 48 h
# [11] = Cytotoxicity against human COLO205 cells after 48 hrs by sulforhodamine B assay; type: functional, cell-based; conditions: COLO 205, 48 h
# U-251 = assay: Cytotoxicity against human U251 cells after 48 hrs by sulforhodamine B assay; type: functional, cell-based; conditions: U-251, 48 h
# [12] = Cytotoxicity against human HCT116 cells after 48 hrs by sulforhodamine B assay; type: functional, cell-based; conditions: HCT-116, 48 h
# [13] = Cytotoxicity against human NCI-ADR-RES cells after 48 hrs by sulforhodamine B assay; type: functional, cell-based
# MDA-MB-435 = assay: Cytotoxicity against human MDA-MB-435 cells after 48 hrs by sulforhodamine B assay; type: functional, cell-based; conditions: MDA-MB-435, 48 h
# [14] = Cytotoxicity against human DU145 cells after 48 hrs by sulforhodamine B assay; type: functional, cell-based; conditions: DU-145, 48 h, read-out: pIC50 (converted)
# [15] = Cytotoxicity against human SKOV3 cells after 48 hrs by sulforhodamine B assay; type: functional, cell-based; conditions: SK-OV-3, 48 h
# SN12C = assay: Cytotoxicity against human SN12C cells after 48 hrs by sulforhodamine B assay; type: functional, cell-based
# EKVX = assay: Cytotoxicity against human EKVX cells after 48 hrs by sulforhodamine B assay; type: functional, cell-based
# [16] = Cytotoxicity against human UO31 cells after 48 hrs by sulforhodamine B assay; type: functional, cell-based; conditions: UO-31, 48 h
# [17] = Cytotoxicity against human IGROV1 cells after 48 hrs by sulforhodamine B assay; type: functional, cell-based; conditions: IGROV-1, 48 h
# [18] = Cytotoxicity against human RXF393 cells after 48 hrs by sulforhodamine B assay; type: functional, cell-based; conditions: RXF 393, 48 h
# [19] = Cytotoxicity against human UACC257 cells after 48 hrs by sulforhodamine B assay; type: functional, cell-based; conditions: UACC-257, 48 h
# [20] = Cytotoxicity against human OVCAR5 cells after 48 hrs by sulforhodamine B assay; type: functional, cell-based; conditions: OVCAR-5, 48 h
# [21] = Cytotoxicity against human SNB75 cells after 48 hrs by sulforhodamine B assay; type: functional, cell-based; conditions: SNB-75, 48 h
# HT-29 = assay: Cytotoxicity against human HT-29 cells after 48 hrs by sulforhodamine B assay; type: functional, cell-based; conditions: HT-29, 48 h
# MV522 = assay: Antitumor activity against human MV522 cells xenografted in Balb/c nu/nu mouse assessed as inhibition of tumor growth at 10 mg/kg, ip administered thrice a week for 3 weeks; type: functional, organism-based
# In short: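 MV522 tumour xenografts in Balb/c nu/nu mice; drugs given intraperitoneally 3 times a week for 3 consecutive weeks at 10 mg/kg, the dose compared across agents; N = 8 per group.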
# [22] = Cytotoxicity against human SNB19 cells after 48 hrs by sulforhodamine B assay; type: functional, cell-based; conditions: SNB-19, 48 h
# M14 = assay: Cytotoxicity against human M14 cells after 48 hrs by sulforhodamine B assay; type: functional, cell-based; conditions: M14, 48 h
# SK-MEL-2 = assay: Cytotoxicity against human SK-MEL-2 cells after 48 hrs by sulforhodamine B assay; type: functional, cell-based; conditions: SK-MEL-2, 48 h
# 786-0 = assay: Cytotoxicity against human 786-0 cells after 48 hrs by sulforhodamine B assay; type: functional, cell-based; conditions: 786-0, 48 h
# [23] = Cytotoxicity against human Hs 578T cells after 48 hrs by sulforhodamine B assay; type: functional, cell-based
# [24] = Cytotoxicity against human OVCAR4 cells after 48 hrs by sulforhodamine B assay; type: functional, cell-based; conditions: OVCAR-4, 48 h
# [25] = Cytotoxicity against human BT549 cells after 48 hrs by sulforhodamine B assay; type: functional, cell-based; conditions: BT-549, 48 h
# [26] = Cytotoxicity against human SF268 cells after 48 hrs by sulforhodamine B assay; type: functional, cell-based; conditions: SF-268, 48 h
# [27] = Cytotoxicity against human MV522 cells after 48 hrs by trypan blue exclusion assay; type: functional, cell-based; conditions: MV522, 48 h; in short: as §1
# [28] = Cytotoxicity against human TK10 cells after 48 hrs by sulforhodamine B assay; type: functional, cell-based; conditions: TK-10, 48 h
# [29] = Cytotoxicity against human LOXIMVI cells after 48 hrs by sulforhodamine B assay; type: functional, cell-based; conditions: LOX IMVI
# T47D = assay: Cytotoxicity against human T47D cells after 48 hrs by sulforhodamine B assay; type: functional, cell-based
# [30] = Cytotoxicity against human HOP62 cells after 48 hrs by sulforhodamine B assay; type: functional, cell-based; conditions: HOP-62, 48 h
# MCF7 = assay: Cytotoxicity against human MCF7 cells after 48 hrs by sulforhodamine B assay; type: functional, cell-based; conditions: MCF7, 48 h
# A498 = assay: Cytotoxicity against human A498 cells after 48 hrs by sulforhodamine B assay; type: functional, cell-based; conditions: A498, 48 h
# ACHN = assay: Cytotoxicity against human ACHN cells after 48 hrs by sulforhodamine B assay; type: functional, cell-based
# SK-MEL-5 = assay: Cytotoxicity against human SK-MEL-5 cells after 48 hrs by sulforhodamine B assay; type: functional, cell-based; conditions: SK-MEL-5, 48 h
# [31] = Cytotoxicity against human HCC2998 cells after 48 hrs by sulforhodamine B assay; type: functional, cell-based; conditions: HCC 2998, 48 h
# [32] = Cytotoxicity against human HOP92 cells after 48 hrs by sulforhodamine B assay; type: functional, cell-based; conditions: HOP-92, 48 h
# MDA-MB-231 = assay: Cytotoxicity against human MDA-MB-231 cells after 48 hrs by sulforhodamine B assay; type: functional, cell-based; conditions: MDA-MB-231, 48 h
# NCI-H322M = assay: Cytotoxicity against human NCI-H322M cells after 48 hrs by sulforhodamine B assay; type: functional, cell-based
compound,measurement,setting,value
CC1=C(CO)C2=C(C)C3(CC3)[C@@](C)(O)C(=O)C2=C1 [IROFULVEN],IC50,NCI-H23,79.4 nM
same,IC50,KM12,631 nM
same,IC50,NCI-H460,< 50.1 nM
same,IC50,A549,< 126 nM
same,IC50,NCI-H226,200 nM
same,IC50,[1],290 nM
same,IC50,[2],251 nM
same,IC50,Malme-3M,200 nM
same,IC50,[3],631 nM
same,IC50,[4],316 nM
same,IC50,[5],200 nM
same,IC50,NCI-H522,158 nM
same,IC50,[6],251 nM
same,Ratio IC50,[7],4.1
same,IC50,[8],251 nM
same,IC50,[9],316 nM
same,IC50,SK-MEL-28,631 nM
same,IC50,[10],158 nM
same,IC50,[11],158 nM
same,IC50,U-251,316 nM
same,IC50,[12],200 nM
same,IC50,[13],251 nM
same,IC50,MDA-MB-435,1580 nM
same,IC50,[14],< 100 nM
same,IC50,[15],251 nM
same,IC50,SN12C,398 nM
same,IC50,EKVX,200 nM
same,IC50,[16],200 nM
same,IC50,[17],158 nM
same,IC50,[18],50.1 nM
same,IC50,[19],251 nM
same,IC50,[20],158 nM
same,IC50,[21],200 nM
same,IC50,HT-29,251 nM
same,TGI,MV522,Active
same,IC50,[22],316 nM
same,IC50,M14,251 nM
same,IC50,SK-MEL-2,200 nM
same,IC50,786-0,200 nM
same,IC50,[23],316 nM
same,IC50,[24],251 nM
same,IC50,[25],316 nM
same,IC50,[26],251 nM
same,IC50,[27],70 nM
same,IC50,[28],251 nM
same,IC50,[29],631 nM
same,IC50,T47D,200 nM
same,IC50,[30],158 nM
same,IC50,MCF7,251 nM
same,IC50,A498,200 nM
same,IC50,ACHN,251 nM
same,IC50,SK-MEL-5,158 nM
same,IC50,[31],158 nM
same,IC50,[32],316 nM
same,IC50,MDA-MB-231,316 nM
same,IC50,NCI-H322M,251 nM
CC(=O)ON(CC1=C(C)C=C2C(=O)[C@](C)(O)C3(CC3)C(C)=C21)C(N)=O,IC50,[1],1900 nM
CC1=C(CN(O)C(N)=O)C2=C(C)C3(CC3)[C@@](C)(O)C(=O)C2=C1 [LP-184],IC50,NCI-H23,15.8 nM
same,IC50,KM12,398 nM
same,IC50,NCI-H460,< 10 nM
same,IC50,A549,< 10 nM
same,IC50,NCI-H226,200 nM
same,IC50,[1],8800 nM
same,IC50,[2],398 nM
same,IC50,Malme-3M,126 nM
same,IC50,[3],15800 nM
same,IC50,[4],50.1 nM
same,IC50,[5],316 nM
same,IC50,NCI-H522,1000 nM
same,IC50,[6],50.1 nM
same,Ratio IC50,[7],41.9
same,IC50,[8],50.1 nM
same,IC50,[9],126 nM
same,IC50,SK-MEL-28,126 nM
same,IC50,[10],20 nM
same,IC50,[11],25.1 nM
same,IC50,U-251,126 nM
same,IC50,[12],158 nM
same,IC50,[13],158 nM
same,IC50,MDA-MB-435,398 nM
same,IC50,[14],< 10 nM
same,IC50,[15],316 nM
same,IC50,SN12C,316 nM
same,IC50,EKVX,316 nM
same,IC50,[16],25.1 nM
same,IC50,[17],25.1 nM
same,IC50,[18],15.8 nM
same,IC50,[19],251 nM
same,IC50,[20],25.1 nM
same,IC50,[21],31.6 nM
same,IC50,HT-29,126 nM
same,TGI,MV522,Active
same,IC50,[22],126 nM
same,IC50,M14,200 nM
same,IC50,SK-MEL-2,398 nM
same,IC50,786-0,126 nM
same,IC50,[23],501 nM
same,IC50,[24],100 nM
same,IC50,[25],158 nM
same,IC50,[26],20 nM
same,IC50,[27],210 nM
same,IC50,[28],31.6 nM
same,IC50,[29],316 nM
same,IC50,T47D,63.1 nM
same,IC50,[30],25.1 nM
same,IC50,MCF7,1260 nM
same,IC50,A498,31.6 nM
same,IC50,ACHN,31.6 nM
same,IC50,SK-MEL-5,63.1 nM
same,IC50,[31],12.6 nM
same,IC50,[32],39.8 nM
same,IC50,MDA-MB-231,251 nM
same,IC50,NCI-H322M,100 nM
NC(=O)NO [HYDROXYUREA],IC50,[27],> 650000 nM
